Bioassay records: PubChem BioAssay, The Scripps Research Institute Molecular Screening Center
ADAM10 inh: inhibitors of human ADAM10. inhibition, % at 7 µM. O14672. recombinant ADAM10, EDANS/DABCYL FRET peptide cleavage, 3 h. actives 0.62% (n = 370,000). AID 720582;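 active = inhibition above a per-campaign cutoff equal to the mean of compounds falling between control-based bounds plus 3 SD, cut at about 20% in these data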;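 also: 0% = DMSO wells while the 100% control is not disclosed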
TbMetRS inhib: Trypanosoma brucei MetRS inhibition | purified T. brucei MetRS, ATP depletion, Kinase-Glo luminescence | AID 624268 | actives 0.4% (n = 360,000) | inhibition, % at 11.9 µM;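 active = inhibition above a per-plate cutoff of the control wells' mean inhibition plus 3 SD, cut at about 5.5% in these data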;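 also: 0% = DMSO wells median and 100% = median of wells with control inhibitor compound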
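Material – parasite MetRS enzyme · Medium – HEPES-MgCl2-KCl buffer plus DTT, spermine, BSA, pyrophosphatase · Reagent – ATP, methionine and E. coli bulk tRNA substrates · Times – 15 min enzyme-compound preincubation, 2 h reaction, 10 min detection, 25 °C · Measured by – luminescence of leftover ATP · Evaluation – percent inhibition relative to median high and low control wells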
PLC-gamma1 inh: PLC-gamma1 (human) inhibition, primary screen; P19174; purified PLC-gamma1, fluorogenic substrate, fluorescence; inhibition, % at 12.2 µM; actives 0.84% (n = 370,000)
PLC-beta3 inh: inhibitors of human phospholipase C beta3. Q01970. Purified PLC-beta3, fluorogenic substrate, fluorescence. inhibition, % at 12.2 µM. actives 0.18% (n = 370,000); in the data active = inhibition above about 11%;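 also: 0% = median of compound wells on plate and 100% = full blocker control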
ADAM17 inh: inhibits human ADAM17; AID 720648; inhibition, % at 6.95 µM; actives 0.83% (n = 370,000); recombinant ADAM17, EDANS/DABCYL FRET peptide cleavage; P78536;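 active = inhibition above the mean of compounds lying between control limits plus 3 SD, set per campaign, cut at about 8.5% in these data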;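 also: 0% = DMSO-only wells as the low control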
Target sequence (P78536 215-824 limits assumed): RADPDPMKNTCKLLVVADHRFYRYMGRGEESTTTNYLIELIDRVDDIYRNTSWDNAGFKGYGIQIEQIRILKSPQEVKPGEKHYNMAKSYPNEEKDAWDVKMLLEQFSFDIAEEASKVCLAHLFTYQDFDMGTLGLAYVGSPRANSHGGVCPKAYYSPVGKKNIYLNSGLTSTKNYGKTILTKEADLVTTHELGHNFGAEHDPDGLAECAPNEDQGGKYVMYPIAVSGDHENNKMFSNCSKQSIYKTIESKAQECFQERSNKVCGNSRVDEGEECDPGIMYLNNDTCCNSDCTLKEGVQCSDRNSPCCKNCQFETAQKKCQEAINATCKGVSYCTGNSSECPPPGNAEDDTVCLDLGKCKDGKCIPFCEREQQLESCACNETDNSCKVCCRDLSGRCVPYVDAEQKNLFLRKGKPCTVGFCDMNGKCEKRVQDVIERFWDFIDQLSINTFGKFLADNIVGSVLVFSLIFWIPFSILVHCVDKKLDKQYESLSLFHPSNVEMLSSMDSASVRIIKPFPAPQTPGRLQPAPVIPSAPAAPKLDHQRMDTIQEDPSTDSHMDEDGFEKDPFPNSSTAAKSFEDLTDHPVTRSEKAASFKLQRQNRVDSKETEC
ADAM10 ctr: counter-screen for ADAM17 exosite inhibitors: inhibitors of human ADAM10; shares compounds with ADAM17 inh; recombinant ADAM10, EDANS/DABCYL FRET peptide cleavage, 3 h; inhibition, % at 6.95 µM; actives 47% (n = 2,900);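 active = mean inhibition over the triplicate runs exceeds the activity threshold set in the earlier primary screen, cut at about 20% in these data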;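 also: 0% = DMSO wells and 100% = marimastat wells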
ADAM17 confirm: confirmation of inhibitors of human ADAM17 | shares compounds with ADAM17 inh | recombinant ADAM17, EDANS/DABCYL QFRET peptide cleavage | inhibition, % at 6.95 µM | actives 65% (n = 2,900) | AID 743257;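 active = mean inhibition across replicates above the hit cutoff set in the primary screen, cut at about 8.5% in these data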;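 also: 0% = DMSO wells and 100% = marimastat wells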
PLCgamma1 ctr: PLC-gamma1 inhibition, counter-screen for PLC-beta3 hits; shares compounds with PLC-gamma1 inh; purified PLC-gamma1, fluorogenic substrate, fluorescence; inhibition, % at 12.3 µM; actives 3.1% (n = 3,300)
PLCb3 confirm: confirmation of human PLC-beta3 inhibitors | shares compounds with PLC-gamma1 inh | purified PLC-beta3, fluorogenic substrate fluorescence | inhibition, % at 12.3 µM | actives 1% (n = 3,300) | AID 743261; in the data active = inhibition above about 11%
An asterisk follows results filed as active. Rows were chosen to be rich in hits. Some 2.3% of all compounds tested hit in one or more screens of this group. Rule as the data show it, unless noted: active = inhibition above about 9.5%; inactive = the rest.

`CCOc1cccc(C=NNC(=O)C(=O)Nc2cccc(C(F)(F)F)c2)c1O` gave ADAM10 inh 3, PLC-gamma1 inh -5, PLC-beta3 inh -5 and ADAM17 inh 1.
Cn1c(CNC(=O)CNC(=O)Cc2ccc(F)cc2)cc(=O)n(C)c1=O was read as ADAM10 inh 3, TbMetRS inhib 0, PLC-gamma1 inh 0, PLC-beta3 inh -8 and ADAM17 inh -7.
`Cc1cc2c(c(=O)n1Cc1ccc3c(c1)OCO3)C(c1cccnc1)C(C#N)=C(N)O2` (stereo unspecified) gave ADAM10 inh -15, TbMetRS inhib 1, PLC-gamma1 inh -2, PLC-beta3 inh 0 and ADAM17 inh -5.
Screening NC1=NC2(CCC(c3ccccc3)CC2)n2c(nc3ccccc32)N1 (stereo unspecified) returned ADAM10 inh 0, TbMetRS inhib 1, PLC-gamma1 inh 18*, PLC-beta3 inh 14*, ADAM17 inh 9.0*, ADAM10 ctr 12, ADAM17 confirm 7, PLCgamma1 ctr 3 and PLCb3 confirm 2.
For Cc1cc(NS(=O)(=O)c2ccc(NC(=O)c3cnc(Cl)c(Cl)c3)cc2)nc(C)n1 the results were ADAM10 inh -4, TbMetRS inhib 0, PLC-gamma1 inh 0, PLC-beta3 inh -5 and ADAM17 inh -2.
For Cc1c([N+](=O)[O-])cnc(Sc2ccccc2)c1[N+](=O)[O-] the results were ADAM10 inh 4, TbMetRS inhib 0, PLC-gamma1 inh 11*, PLC-beta3 inh 1, ADAM17 inh 10*, ADAM10 ctr 5, ADAM17 confirm 3, PLCgamma1 ctr 9.5* and PLCb3 confirm 0.
For CCOC(=O)COc1cc2oc(=O)cc(C)c2cc1[N+](=O)[O-] the results were ADAM10 inh 6, TbMetRS inhib 0, PLC-gamma1 inh 0, PLC-beta3 inh -8 and ADAM17 inh -3.
Cn1cc(-c2coc3c(C(=O)NCc4cccs4)cccc23)cn1 was read as TbMetRS inhib 0.
CC(C)(C)OC(=O)C[C@H]1C/C=C\C[C@H](CC(=O)N[C@H](CO)Cc2ccccc2)C(=O)N[C@@H](Cc2ccccc2)COC1=O was read as ADAM10 inh 9, TbMetRS inhib 0, PLC-gamma1 inh 14*, PLC-beta3 inh 13*, ADAM17 inh 12*, ADAM10 ctr 4, ADAM17 confirm 4, PLCgamma1 ctr 1 and PLCb3 confirm 2.
For COc1ccc(S(=O)(=O)n2nc(OC(=O)c3cccs3)cc2N)cc1 the results were ADAM10 inh -5, TbMetRS inhib -1, PLC-gamma1 inh 1, PLC-beta3 inh -1 and ADAM17 inh 0.
Cc1cc2c(c(=O)o1)[C@@]1(C(=O)N(C)c3ccc([N+](=O)[O-])cc31)C1=C(CCCC1=O)O2 was read as ADAM10 inh 4, PLC-gamma1 inh 9.5*, PLC-beta3 inh 10, ADAM17 inh 8.7*, ADAM10 ctr 0, ADAM17 confirm 4, PLCgamma1 ctr -2 and PLCb3 confirm 1.
CCn1nc(C)c(/C=N/NC(=S)Nc2ccc(Cl)cc2Cl)c1C was read as ADAM10 inh 17, TbMetRS inhib 1, PLC-gamma1 inh 4, PLC-beta3 inh 12*, ADAM17 inh 8.7*, ADAM10 ctr 9, ADAM17 confirm 3, PLCgamma1 ctr -2 and PLCb3 confirm -2.
Screening COc1ccc2nc(NC(=O)C3CCN(S(=O)(=O)c4cnc[nH]4)CC3)sc2c1 returned ADAM10 inh -6, TbMetRS inhib -1, PLC-gamma1 inh -1, PLC-beta3 inh -3 and ADAM17 inh -5.
Screening CCNc1nc(NCC)nc(NS(=O)(=O)c2ccc(N)cc2)n1 returned ADAM10 inh 3, TbMetRS inhib -1, PLC-gamma1 inh 1, PLC-beta3 inh -5 and ADAM17 inh 1.
